# Data published in ChEMBL document CHEMBL4513216, “Probing the Open Global Health Chemical Diversity Library for Multistage-Active Starting Points for Next-Generation Antimalarials” (ACS Infect Dis, 2020).
# Experiment: Toxicity liver stage against HepG2, at 10uM
# Type: cell-based
# Parameters: test concentration 10 uM, cell line HepG2-A16-CD81EGFP
# Conditions: human, HepG2-A16-CD81EGFP cells; read-out: INHIBITION
# How it was run: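 Uninfected HepG2-A16-CD81EGFP cells, 3 × 10^3 per well, 1536-well, plated on prespotted compound at 10 μM final, parasite-free screening media added to match infected plates; puromycin 10 μM positive, DMSO 0.5% negative; run in parallel with 48 h PbLuc assay at 37 °C, 5% CO2; viability by CellTiter-Glo luminescence, normalized to controls.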
row,Compound,cytotoxicity at 10 µM
1,CC(=O)N1CCC(c2cncc(Oc3ccccc3)n2)CC1,6.05%
2,CC(=O)N1CCOC(Cc2cccc(C(F)(F)F)c2)C1 (configuration not stated),-6.64%
3,Cc1ccc(CNC(=O)Cn2c(=O)c3cccnc3n2C)cc1F,-2.83%
4,Cc1ccn(-c2ccc(NCc3ccccc3F)nn2)n1,3.66%
5,CC(C)COCCC(=O)Nc1cc(-n2nnnc2C2CC2)ccc1F,7.57%
6,N#Cc1ccc(OC2CCN(C(=O)c3ccc4c(c3)OCO4)CC2)nc1,-14.7%
7,O=C(CC1CCCC1)N1C[C@@H]2CCN(c3cccnc3)C[C@@H]2C1,4.24%
8,Cc1cnc(N2C[C@@H]3C[C@H](C(=O)N(C)C)[C@H](C2)O3)nc1,-2.47%
9,Cc1cc(=O)[nH]c(-n2nc(-c3cccs3)cc2N)n1,4.57%
10,Cc1[nH]c2nc(CNc3cccc(Cl)c3)nn2c(=O)c1C,0.0924%
11,CCO[C@@H]1CC[C@H]2[C@H]1OCCN2Cc1ccc(F)cc1,10.3%
12,c1ccc(Cc2noc(CN3CCCC3C3CCCCC3)n2)cc1 (configuration not stated),11.9%
13,O=C(CC1CC1)N1CCc2ncc(CN3CCOCC3)n2CC1,-80.6%
14,O=C(c1cnc(-c2ccccc2)s1)N1CCC2(CC1)OCCO2,2.42%
15,Cc1nn(CC(O)CN2CCc3ccccc3C2)c(=O)c2ccccc12 (configuration not stated),11.1%
16,O=C(c1ccc(Cl)cc1)N1CCC2(CC1)C(=O)Nc1ccccc12,-145%
17,c1cnn(CC2CN(c3ncnc4c3CCC4)CCO2)c1 (configuration not stated),31.2%
18,CCc1c(C)nn(CCNC(=O)C2CCCN(C(=O)N(C)C)C2)c1C (configuration not stated),-4.42%
19,Cc1nc2c(c(=O)[nH]1)CCN(Cc1ccc3c(c1)CCCN3C)C2,-1.87%
20,Cc1cnn(CC2CCCN2Cc2nccn2C)c1 (configuration not stated),3.54%
21,CC(C#N)(NC(=O)c1ccc(C#N)cc1)C1CC1 (configuration not stated),-3.67%
22,O=C(N1CCC(Nc2cccnn2)CC1)C1(c2ccc(F)cc2)CC1,-12.8%
23,CCn1cc(S(=O)(=O)NC(CO)Cc2c[nH]c3ccccc23)cn1 (configuration not stated),10.8%

row,Compound,cytotoxicity at 10 µM
1,O=C(Cn1cnc(-c2cccs2)cc1=O)Nc1cccnc1,-3.69%
2,OC(CN1CCN(CCOCC(F)(F)F)CC1)c1ccccc1 (configuration not stated),-7.99%
3,O=C(CCN1C(=O)CCC1=O)Nc1ccc(Cl)cc1,-2.79%
4,CCC(C)N(CC)C(=O)c1ccc2[nH]nnc2c1 (configuration not stated),10.5%
5,COc1ccc2c(c1)C1(CCN(Cc3ccccn3)CC1)N(C)CC2,-150%
6,CCn1ccnc1CN1CCN(Cc2cc(C#N)ccc2F)CC1,-7.19%
7,N#Cc1ccc(Cl)cc1NCC1CC1,-3.7%
8,CN1CCN(CCCNS(=O)(=O)Cc2ccccc2F)CC1,-11.1%
9,Cc1cc(C)n(Cc2ccc(C(=O)N3CCOCC3(C)C)cc2)n1,-9.23%
10,O=C(c1ncccn1)N1C[C@@H]2COC[C@]2(COc2cccnc2)C1,-91.5%
11,CC1CN(C)c2ccccc2CN1C(=O)c1cscn1 (configuration not stated),-1.03%
12,CCS(=O)(=O)N1CCOC2(CCCN(c3cnccn3)C2)C1 (configuration not stated),2.66%
13,CCn1cnnc1C1CCN(C(=O)COc2ccccc2OC)CC1,-4.41%
14,CC(C)(CNc1cc(F)ccc1F)S(C)(=O)=O,-2.94%
15,CCc1nc(C)c(-c2nccn2CC2CCCCO2)[nH]1 (configuration not stated),3.98%
16,COc1ccc(S(=O)(=O)NCC(c2cccn2C)N(C)C)c(C)c1 (configuration not stated),7.78%
17,Cn1nc(C2CCNC2)c2c(C(=O)NCC(F)(F)F)cc(C3CC3)nc21 (configuration not stated),8.41%
18,CC1CCc2n[nH]c(C(=O)N3CCc4c(nc(N(C)C)[nH]c4=O)C3)c2C1 (configuration not stated),21.4%
19,O=C(Cc1cccc(F)c1)N1C[C@H]2CN(Cc3ccccn3)C[C@H]2C1,-2.25%
20,Cc1cc(CN2CCN(C(c3ccccc3)c3ccccc3)CC2)no1,-6.56%
21,Cc1ccccc1-c1cncc(C2CCN(C(C)C)CC2)n1,1.2%
22,Cc1ccc2oc([C@H]3CCN(Cc4ccccc4)C3)nc2c1,-6.75%
23,O=S1(=O)CCC(n2cc(C3=CCN(CCn4cccc4)CC3)cn2)C1 (configuration not stated),-8.5%

row,Compound,cytotoxicity at 10 µM
1,CC(C)c1ocnc1C(=O)N1CC(=O)Nc2cccnc21,1.56%
2,c1ccc2oc(NC3CCCN(Cc4noc(C5CC5)n4)C3)nc2c1 (configuration not stated),-0.989%
3,CCc1ccccc1-c1cc(C)nc(N)n1,1.12%
4,O=C(NC1CCc2c(ccc(=O)n2CC2CC2)C1)c1ccsc1 (configuration not stated),-4.48%
5,COc1cc(CNc2cc(-c3nncn3C)ccn2)cc(OC)c1OC,-3.78%
6,COc1cnc(C2(O)CCN(C(=O)c3scnc3C)CC2)c(OC)n1,-6.41%
7,CC(C)c1cc2c(O)nc(CSCC(=O)NCc3ccncc3)nc2s1,-6.18%
8,O=C(c1ccc(F)cc1)N1C[C@H]2CCC[C@@]2(COCc2ccncc2)C1,8.04%
9,c1cncc(-c2c[nH]c([C@@H]3COCCN3Cc3ccncc3)n2)c1,3.25%
10,Cc1ccc(CC(NC(=O)CN(C)C2CC2)c2ccccn2)cc1 (configuration not stated),5.33%
11,CN(CCc1nccs1)C(=O)C1(C#N)CCCCC1,2.91%
12,O=C(NCC(F)(F)F)C1CCCN(Cc2ccno2)C1 (configuration not stated),-4.13%
13,Cc1cccc(-c2ccc3nc(C4CCN(CC5CC5)CC4)nn3c2)c1,-12.2%
14,CCNC(=O)c1nnn(Cc2ccccc2)c1OC,4.62%
15,CCC(C)N1C(=O)c2ccc(C(=O)NCCc3c[nH]cn3)cc2C1=O (configuration not stated),-8.64%
16,COc1cc(S(=O)(=O)N2C[C@@H](C)[C@@](C)(O)C2)c(C)cc1C,-2.06%
17,CC(C)=CCN1CCN(S(=O)(=O)c2cn(C)cn2)[C@H]2CS(=O)(=O)C[C@H]21,0.634%
18,CC(C)Nc1ncnc2c1CCNCC2,-1.43%
19,Cc1nn(C)c(N(C)C)c1CNC1CCOc2c(F)cccc21 (configuration not stated),-13.9%
20,COCCCNC(=O)Nc1c(C)cccc1C(C)C,2.66%
21,Cn1cc(C2CCCN2C(=O)CCCOc2ccc(F)cc2F)cn1 (configuration not stated),-7.54%
22,CC(CNC(=O)Nc1ccc(F)cc1-n1cccc1)N1CCOCC1 (configuration not stated),-8.71%
23,Cc1cccc(C(=O)N2C[C@@H]3CC[C@H]2CN(S(=O)(=O)N(C)C)C3)n1,7.4%

row,Compound,cytotoxicity at 10 µM
1,CC1c2ncc(Cn3cccn3)n2CCN1Cc1cccnc1 (configuration not stated),6.49%
2,Cc1noc([C@@]23CCO[C@@H]2CCN(CC2CCOCC2)C3)n1,-2.1%
3,O=C(NCCCO)Nc1cccc(C[S+]([O-])Cc2ccccc2)c1 (configuration not stated),-1.06%
4,CC1(c2ccccc2)CCCN(Cc2nnc(-c3cccnc3)o2)C1 (configuration not stated),-6.64%
5,Cn1ncc2c(=O)[nH]c(CN3CCCC3CC(C)(C)C)nc21 (configuration not stated),-1.09%
6,O=C(c1cccnc1)N1C[C@H]2CC[C@@H](C1)N(Cc1cccc(Cl)c1F)C2,-9.24%
7,Cc1ccoc1CNCc1nnc2n1CCCC2C(F)(F)F (configuration not stated),13.9%
8,CC(C#N)CNC(=O)Nc1ccc(Br)cc1 (configuration not stated),1.44%
9,CN(C)c1ccc(NC(=O)C2CN(Cc3ccccc3)CCO2)cn1 (configuration not stated),4.46%
10,CCC[C@H]1CN(CCS(C)(=O)=O)C[C@@H]1NC(=O)c1cccnn1,3.25%
11,O=C(Nc1ccc(-n2ccnc2)c(F)c1)C1CCN(C(=O)C2CC2)CC1,1.21%
12,Cc1nn(C)c2c(=O)n(Cc3ccc(C#N)cc3)nnc12,3.12%
13,Cc1ccc(N2CCC3(CC2)COCCN(c2nccs2)C3)nn1,-107%
14,O=C(Nc1ccc(F)cc1F)NC1(CO)CCOCC1,-40.4%
15,COCc1nc(C(=O)N2CCCC2c2ccccc2C)cs1 (configuration not stated),4.28%
16,CCN(Cc1nonc1C)C(=O)c1cnccn1,-4.04%
17,COc1ccccc1-c1ccc(C(=O)N2C[C@@H]3CC[C@H]2CN(C)C3)cc1,-18.2%
18,CNC(=O)N(C)CC1(c2ccc(Br)cc2)CC1,-9.6%
19,CCCn1nccc1-c1nccnc1CC1CCN(C(C)=O)CC1,-6.15%
20,COc1nc(N2CCNCC2)ncc1Br,5.2%
21,Cc1cnn(CC2CCCN2Cc2coc(-c3ccc(F)cc3)n2)c1 (configuration not stated),-0.953%
22,O=c1[nH]c2cn(-c3ccccc3)c(=O)n2[nH]1,-11.5%
23,Cc1cc(C)c(CNC(=O)NCC2COc3ccccc3C2)c(=O)[nH]1 (configuration not stated),8.51%

row,Compound,cytotoxicity at 10 µM
1,CN(Cc1nnc2n1CCC2)S(=O)(=O)c1cc(Br)ccc1Br,0.392%
2,CCc1nnc(CNC2CCc3nc(C(C)C)nn3C2)o1 (configuration not stated),-20.6%
3,Cc1cc(NS(=O)(=O)c2c[nH]c3ncccc23)no1,-1.69%
4,Cc1ccnc(OC[C@@]23CCO[C@@H]2CCN(c2ncc(F)cn2)C3)n1,10.9%
5,Cc1csc(N2CCN(C3CCc4ccccc4C3)CC2)n1 (configuration not stated),2.01%
6,Cc1occc1C(=O)N1CCC2(CCCN(Cc3nccs3)C2)C1 (configuration not stated),-3.32%
7,COc1ccc(C(NCc2cccc(C#N)c2)C2CC2)cc1 (configuration not stated),15.9%
8,CCSCCC(=O)NCCn1nc2ccccn2c1=O,-9.53%
9,O=C(CCc1nc(Cl)n[nH]1)N1CCC2(CCCN(CC3CCC3)C2=O)C1 (configuration not stated),-5.3%
10,CCn1cc(CN(C)S(=O)(=O)N2CCCC2c2ccco2)cn1 (configuration not stated),9.14%
11,CC(CC(=O)NCCCn1cccn1)c1cccnc1 (configuration not stated),-1.66%
12,CN1CCN(Cc2cn3c(n2)CN(C(=O)c2ccco2)CC3)CC1,-4%
13,COc1ccncc1NC(=O)C1(c2ccccc2)CC1,2.72%
14,COC(=O)c1cccc(CNC(=O)CCC(F)(F)F)c1,11.6%
15,COCCN1CCC2(CC1)CN(C(=O)N(C)C)c1ccc(C)cc12,7.74%
16,O=c1[nH]c(-c2ccccc2)nc2c1CCN(S(=O)(=O)N1CCCC1)C2,3.86%
17,O=C(c1ccc(Cl)cc1)N1CCC(N2CCCCC2=O)CC1,7.3%
18,C=C(C)Cn1ccc2cc(OC)c(F)cc2c1=O,3.09%
19,CCC1CCC(NCCN2CCOCC2)CC1 (configuration not stated),3.62%
20,NC(=O)CC1c2cccnc2C(=O)N1Cc1ccccc1 (configuration not stated),-5.8%
